Article PMC7583637 (Bioconjugate Chemistry, 2020)
Where a SMILES comes first, the peptide text is derived from it. [ ]: non-standard residue; d: D form. Dip = N[C@H](C(=O)O)C(c1ccccc1)c1ccccc1; Chg = N[C@H](C(=O)O)C1CCCCC1; NMeA = CN[C@@H](C)C(=O)O

Legend:
[1] = test system: c-FLIP mRNA; assay: RT-qPCR of c-FLIP mRNA expression; format: cell-based, human; conditions: 300 nM, Lipofectamine LTX, 24 h; for Reduction of c-FLIP mRNA levels: A549, relative to reference genes, ΔΔCq, n = 3; for Effect on c-FLIP mRNA levels: A549
[2] = test system: c-FLIP; conditions: 2′-MOE-RNA/DNA gapmer PSOs; cited from earlier work
[3] = test system: A549 cells; assay: AlamarBlue viability assay after lipofection of SMC-PSO conjugates; format: cell-based, human; conditions: 100 nM, Lipofectamine LTX, 48 h, no TRAIL; for Loss of viability: relative to medium control
In short: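 A549 cells in DMEM with 10% FCS and 4 mM glutamine (37 °C, 5% CO2) were seeded at 5 × 10³ cells/well and grown 24 h to ~70% confluency. Conjugate in OptiMEM was complexed with PLUS Reagent, then Lipofectamine LTX (20 min, RT), and added at 100 nM final in antibiotic-free medium. After 48 h, cells were PBS-washed and given alamarBlue (1:10 in PBS) for 2 h at 37 °C. Fluorescence was read at 531/590 nm relative to medium control.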

[4] = biological target: XIAP L-Bir2-Bir3 (Homo sapiens, UniProt P98170); assay: Competitive fluorescence polarization binding assay with Smac-1F probe
Chain of XIAP L-Bir2-Bir3 (P98170 120-356): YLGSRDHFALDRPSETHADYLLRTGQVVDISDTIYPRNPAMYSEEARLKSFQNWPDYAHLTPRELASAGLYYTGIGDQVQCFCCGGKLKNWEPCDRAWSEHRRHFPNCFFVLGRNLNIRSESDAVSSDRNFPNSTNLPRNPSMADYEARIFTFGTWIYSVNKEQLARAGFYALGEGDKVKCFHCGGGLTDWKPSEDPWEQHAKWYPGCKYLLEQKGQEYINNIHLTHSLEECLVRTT

[5] = test system: A549 cells; assay: AlamarBlue viability assay, PNA-CPP and SMC-PNA-CPP conjugates or chloroquine; format: cell-based, human; conditions: control experiments, Figure S7A
[6] = test system: Caspase 3 and 7 activity; assay: Caspase 3/7 assay; format: cell-based, human; conditions: 200 nM conjugate, 2 ng/mL SuperKillerTRAIL, 24 h, DEVD-AFC
In short: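 A549 cells were seeded in 6-well plates 24 h ahead and lipofected to a final 200 nM with 2 ng/mL SuperKillerTRAIL. After 24 h, cells were harvested and lysed (HEPES/NaCl/EDTA/1% Triton X-100, pH 7.5; 20 min on ice with sonication), and protein was measured by BCA. 35 μg protein was mixed with 2× buffer (HEPES, 20 mM DTT, 20% glycerol, pH 7.5) containing 50 μM DEVD-AFC, 2 h at 37 °C in the dark. […] versus medium-treated control; SD shown.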

[7] = test system: A549 cells; conditions: read-out: IC50, toxicity to A549 cells; cited from earlier work

For “5'-ACTTGTCCCTGCTCCTTGAA-3' (full phosphorothioate, further chemistry not given here) [ISIS 23296, reference compound]”, the “Reduction of c-FLIP mRNA levels” value [1] is listed as “up to 50%”, the “Knockdown reported in original publication” value [2] is listed as 70% and the Loss of viability [3] is listed as “ca. 30%”.
For “5'-AGTTCTCTCTGCCCCTAGAT-3' (phosphorothioate, further chemistry not given here) [unconjugated, scrambled PSO, reference compound]”, the “Effect on c-FLIP mRNA levels” value [1] was “significant upregulation of c-FLIP levels” and the “Effect on viability” value [3] was “some decrease in viability”.
Work on `CN[C@@H](C)C(=O)N[C@H](C(=O)N1CCC[C@H]1C(=O)N[C@H](C(=O)NCC(N)=O)C(c1ccccc1)c1ccccc1)C1CCCCC1` [SMC, H-MeAla-Chg-Pro-Dip-Gly-NH2] (H-[NMeA][Chg]P[Dip]G-NH2) yielded an IC50 [4] of 4.6 µM.
With `CCN(CC)CCCC(C)Nc1ccnc2cc(Cl)ccc12` (centres unmarked) [chloroquine] the “Concentration up to which viability of A549 cells is not affected” value [5] was “up to 200 μM”.
In the case of “Ac-Gly-Lys(N3-DBCO-ACTTGTCCCTGCTCCTTGAA)-Dap(AcS-Chg-Pro-Dip)-NH2 [AcSMC-PSO1]”, the Loss of viability [3] is reported as “ca. 30%”.
“Ac-Gly-Lys(N3-DBCO-ACTTGTCCCTGCTCCTTGAA)-Dap(MeA-Chg-Pro-Dip)-NH2 [SMC-PSO1]” showed a Loss of viability [3] of 40%.
In the case of “Ac-Gly-Lys(N3-DBCO-AGTTCTCTCTGCCCCTAGAT)-Dap(AcS-Chg-Pro-Dip)-NH2 [AcSMC-scrPSO1]”, the “Effect on viability” value [3] is reported as “some decrease in viability”.
With “Ac-Gly-Lys(N3-DBCO-AGTTCTCTCTGCCCCTAGAT)-Dap(MeA-Chg-Pro-Dip)-NH2 [SMC-scrPSO1]” the Loss of viability [3] was “ca. 30%”.
In the case of “AcS-Chg-Pro-Dip-Gly-Gly-Lys(N3-DBCO-ACTTGTCCCTGCTCCTTGAA)-Dap(AcS-Chg-Pro-Dip)-NH2 [(AcSMC)2-PSO1]”, the “Reduction of c-FLIP mRNA levels” value [1] is reported as “around 40%”.
For “AcS-Chg-Pro-Dip-Gly-Gly-Lys(N3-DBCO-AGTTCTCTCTGCCCCTAGAT)-Dap(AcS-Chg-Pro-Dip)-NH2 [(AcSMC)2-scrPSO1]”, the “Effect on c-FLIP mRNA levels” value [1] was “upregulation of c-FLICE did not occur”.
For “MeA-Chg-Pro-Dip-Gly-Gly-Lys(N3-DBCO-ACTTGTCCCTGCTCCTTGAA)-Dap(MeA-Chg-Pro-Dip)-NH2 [(SMC)2-PSO1]”, the “Increase of caspase 3/7 activity over background” value [6] was about 40 fold, the “Reduction of c-FLIP mRNA levels” value [1] was “around 40%” and the Loss of viability [3] was 50–60%.
In the case of “MeA-Chg-Pro-Dip-Gly-Gly-Lys(N3-DBCO-AGTTCTCTCTGCCCCTAGAT)-Dap(MeA-Chg-Pro-Dip)-NH2 [(SMC)2-scrPSO1]”, the “Effect on c-FLIP mRNA levels” value [1] is reported as “upregulation of c-FLICE did not occur”.
In the case of Penetratin, the IC50 [7] is listed as 60.8 µM.
For Transportan, the IC50 [7] is given as 2.5 µM.
In the case of octaarginine, the IC50 [7] is given as over 1000 µM.
